Test [1] can be described thus: Antioxidant activity assessed as superoxide radical scavenging activity by NBT dye reduction assay. It counts as functional. Put shortly: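 Superoxide generated by the NADH/PMS system. Scavenging read as inhibition (%) of O2•−-driven NBT reduction to diformazan at 560 nm. Tiron was the positive control. IC50 given as mean ± SE, five experiments in triplicate.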

Test [2] can be described thus: Antioxidant activity assessed as hypochlorous acid scavenging activity by fluorescent rhodamine formation assay. The format is functional. A digest of the protocol:
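Fluorescent assay of HOCl-induced dihydrorhodamine oxidation to rhodamine, with HOCl from 1% (m/v) NaOCl adjusted to pH 6.2 with 10% H2SO4. Lipoic acid was the positive control. IC50 (mean ± SE) comes from % inhibition, five experiments in triplicate.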

The nature of test [3]: Antioxidant activity assessed as hydrogen peroxide scavenging activity by lucigenin oxidation assay. The format is functional. Put shortly:
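H2O2 scavenging followed as inhibition (%) of H2O2-induced lucigenin oxidation on a microplate reader. Ascorbic acid was the positive control. IC50 reported as mean ± SE from five experiments, each in triplicate.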

The nature of test [4]: Antioxidant activity assessed as nitric oxide scavenging activity by fluorescent triazofluorescein formation assay. It counts as functional. Put shortly:
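NO scavenging measured as inhibition (%) of NO-induced oxidation of non-fluorescent DAF-2 to fluorescent triazolofluorescein. Rutin was the positive control. IC50 given as mean ± SE, five experiments in triplicate.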

Test [5] is described as follows: Antioxidant activity assessed as peroxyl radical scavenging activity by measuring oxygen radical absorbance capacity. It counts as functional. More on the design: reference not given here.
The nature of test [6]: Antioxidant activity assessed as peroxynitrite scavenging activity in presence of NaHCO3 by fluorescent rhodamine formation assay. It counts as functional.
Test [7] can be described thus: Antioxidant activity assessed as peroxynitrite scavenging activity in absence of NaHCO3 by fluorescent rhodamine formation assay. The format is functional.
Test [8] is described as follows: Antioxidant activity assessed as singlet oxygen scavenging activity by fluorescent rhodamine formation assay. It counts as functional. A digest of the protocol:
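Singlet oxygen scavenging monitored as inhibition (%) of 1O2-induced oxidation of non-fluorescent dihydrorhodamine to fluorescent rhodamine. Ascorbic acid was the positive control. IC50 given as mean ± SE, five experiments in triplicate.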

Test [9] in a line: Iron chelating activity assessed as Fe(2+)-compound complex formation at 10 uM by UV-Vis absorption spectroscopy. The format is functional. A digest of the protocol: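 Iron chelation checked from changes in the UV–vis spectrum (300–600 nm) of a 10 µM (final) compound solution in 20 mM phosphate buffer, pH 7.2. Fe(II) was added sequentially to 0, 2, 4, 6, 8, 10, 12, 14 and 16 µM.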

A short description of test [10]: Reducing activity assessed as reduction of ferric ion by reducing power assay. A digest of the protocol:
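Compounds in 1:4 water/DMSO were mixed with 0.2 M phosphate buffer pH 6.6 and 1% w/v K3Fe(CN)6, then held 20 min at 50 °C. After 10% w/v TCA and centrifugation (10 min, 3000 g), the supernatant was diluted with water plus 0.1% w/v FeCl3 and read at 700 nm. Ascorbic acid was the positive control. Values are mean ± SE of triplicates.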

Test [11] in a line: Antioxidant activity assessed as hypochlorous acid scavenging activity at 200 uM by fluorescent rhodamine formation assay. It counts as functional. Put shortly:
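HOCl was made by bringing 1% (m/v) NaOCl to pH 6.2 with 10% H2SO4. Scavenging was read as inhibition (%) of HOCl-induced oxidation of dihydrorhodamine to fluorescent rhodamine. Value given as mean % at the highest tested concentration (200 µM). Five experiments in triplicate.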

Test [12] in a line: Antioxidant activity assessed as hydrogen peroxide scavenging activity at 1 mM by lucigenin oxidation assay. It counts as functional.

IC50 and Activity data for twelve compounds are collected here from ChEMBL document CHEMBL1152628, “Synthesis and antioxidant properties of new chromone derivatives” (Bioorg Med Chem, 2009).

The source made the active and inactive calls. The calls are words filed in the database; no cut-off is given here.

For the compound `CCCCCCCCCCc1c(-c2ccc(O)c(O)c2)oc2cc(O)cc(O)c2c1=O`, the 50% inhibitory concentration (IC50) was found to be 78 µM in test [1]; 1.7 µM in test [2]; 236 µM in [3]; 4.85 µM in test [4]; 1.82 µM in test [6]; 0.83 µM in [7]. For the same compound, in [8], the IC50 is 7.9 µM. In addition, in [5], the Activity came out at 1.63.
In the case of `COc1ccc2c(=O)cc(/C=C/c3ccc(O)c(O)c3)oc2c1OC`, the IC50 in test [1] was determined as 20.8 µM; in [2], 4.67 µM; in [3], 702 µM; in test [4], 0.368 µM; in [6], 0.93 µM; in test [7], 1.21 µM. Moreover, the IC50 in test [8] worked out at 7.97 µM. Further, the result in test [9] and in test [10] was Active. Moreover, the Activity in [5] came to 2.74.
Take `CCCCCCc1c(-c2ccc(O)c(O)c2)oc2cc(O)cc(O)c2c1=O`: the IC50 in [1] amounted to 62.8 µM; in test [2], 2.49 µM; in [3], 348 µM; in test [4], 3.29 µM; in [6], 1.8 µM; in [7] it was 1.48 µM. The IC50 in test [8] came to 58.6 µM. The Activity in [5] turned out to be 2. The outcome in test [10] was Active.
Take `O=C(c1ccc(O)c(O)c1)c1c(-c2ccc(O)c(O)c2)oc2cc(O)cc(O)c2c1=O`: the IC50 was found to be 19.5 µM in test [1]; 2.29 µM in test [2]; 367 µM in test [3]; 3.62 µM in [4]; 1.97 µM in [6]; 0.66 µM in test [7]. The half-maximal inhibitory concentration (IC50) in test [8] stood at 43 µM. Further, the Activity in test [5] came to 4.32. Further, the result in test [10] was Active.
As for `COc1ccc(/C=C/c2cc(=O)c3ccc(O)c(O)c3o2)cc1OC`, the IC50 in test [1] came to 26 µM; in [4], 0.254 µM; in [6] it was 2.08 µM; in test [7] it was 0.59 µM; in test [8], 9.95 µM. The values for the Activity in test [11], in test [12] and in [5] were 47%, 31% and 1.4, respectively. Moreover, the outcome in test [9] and in [10] was Active.
As to `O=C1O[C@H]([C@@H](O)CO)C(O)=C1O` [ASCORBIC ACID], the IC50 in [3] was 567 µM; in test [8] it was 10.2 µM. Moreover, the Activity in test [5] came out at 0.405. Moreover, the outcome in test [10] was Active.
As to `O=C(O)CCCCC1CCSS1` (stereo not drawn) [LIPOIC ACID, ALPHA], the IC50 in test [2] was 1.95 µM.
For `O=c1cc(/C=C/c2ccc(O)c(O)c2)oc2c(O)c(O)ccc12`, the IC50 in test [1] came out at 17.8 µM; in [2], 67.2 µM; in test [3], 799 µM; in [4], 0.193 µM; in test [6], 1.59 µM; in [7], 0.85 µM. The IC50 in test [8] was found to be 4.69 µM. In addition, the result in test [9] and in test [10] was Active. For the same compound, the Activity in test [5] was found to be 2.58.
On to `CCCCc1c(-c2ccc(O)c(O)c2)oc2cc(O)cc(O)c2c1=O`, for which the IC50 in [1] was determined as 51.8 µM; in [2], 1.45 µM; in test [3], 502 µM; in [4], 2.72 µM; in test [6] it was 1.24 µM; in test [7], 0.6 µM. Also, in test [8], the half-maximal inhibitory concentration (IC50) was 61.8 µM. In test [5], the Activity was found to be 2.66. Besides, the result in test [10] was Active.
For `O=S(=O)(O)c1cc(O)c(O)c(S(=O)(=O)O)c1` [TIRON], the IC50 in test [1] worked out at 288 µM.
For `C[C@@H]1O[C@@H](OC[C@H]2O[C@@H](Oc3c(-c4ccc(O)c(O)c4)oc4cc(O)cc(O)c4c3=O)[C@H](O)[C@@H](O)[C@@H]2O)[C@H](O)[C@H](O)[C@H]1O` [RUTIN], the IC50 in test [4] was found to be 1.17 µM.
Take `O=c1c2ccccc2[se]n1-c1ccccc1` [EBSELEN]: the figures for the half-maximal inhibitory concentration (IC50) in [6] and in test [7] were 5.27 µM and 1 µM, respectively.
